Activity calls are given as the source filed them. No cut-off for these calls is given here.
Experiments:
HL-60(TB) = assay: Cytotoxicity against human HL-60(TB) cells; assay type: functional, cell-based
Procedure, shortened: (§1)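 Human colon cancer and leukaemia line panel. Compounds tested from 10^-4 to 10^-8 M, and IC50 values determined.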

SW-620 = assay: Cytotoxicity against human SW620 cells; assay type: functional, cell-based; procedure, shortened: as §1
[1] = biological target: T1, ATP-dependent translocase ABCB1 (Homo sapiens, UniProt P08183); assay: Inhibition of human MDR1-mediated multidrug resistant in mouse L5178Y cells at 40 uM treated 10 mins before rhodamine 123 challenge measured after 20 mins relative to control; assay type: cell-based
T1 sequence (P08183 whole entry): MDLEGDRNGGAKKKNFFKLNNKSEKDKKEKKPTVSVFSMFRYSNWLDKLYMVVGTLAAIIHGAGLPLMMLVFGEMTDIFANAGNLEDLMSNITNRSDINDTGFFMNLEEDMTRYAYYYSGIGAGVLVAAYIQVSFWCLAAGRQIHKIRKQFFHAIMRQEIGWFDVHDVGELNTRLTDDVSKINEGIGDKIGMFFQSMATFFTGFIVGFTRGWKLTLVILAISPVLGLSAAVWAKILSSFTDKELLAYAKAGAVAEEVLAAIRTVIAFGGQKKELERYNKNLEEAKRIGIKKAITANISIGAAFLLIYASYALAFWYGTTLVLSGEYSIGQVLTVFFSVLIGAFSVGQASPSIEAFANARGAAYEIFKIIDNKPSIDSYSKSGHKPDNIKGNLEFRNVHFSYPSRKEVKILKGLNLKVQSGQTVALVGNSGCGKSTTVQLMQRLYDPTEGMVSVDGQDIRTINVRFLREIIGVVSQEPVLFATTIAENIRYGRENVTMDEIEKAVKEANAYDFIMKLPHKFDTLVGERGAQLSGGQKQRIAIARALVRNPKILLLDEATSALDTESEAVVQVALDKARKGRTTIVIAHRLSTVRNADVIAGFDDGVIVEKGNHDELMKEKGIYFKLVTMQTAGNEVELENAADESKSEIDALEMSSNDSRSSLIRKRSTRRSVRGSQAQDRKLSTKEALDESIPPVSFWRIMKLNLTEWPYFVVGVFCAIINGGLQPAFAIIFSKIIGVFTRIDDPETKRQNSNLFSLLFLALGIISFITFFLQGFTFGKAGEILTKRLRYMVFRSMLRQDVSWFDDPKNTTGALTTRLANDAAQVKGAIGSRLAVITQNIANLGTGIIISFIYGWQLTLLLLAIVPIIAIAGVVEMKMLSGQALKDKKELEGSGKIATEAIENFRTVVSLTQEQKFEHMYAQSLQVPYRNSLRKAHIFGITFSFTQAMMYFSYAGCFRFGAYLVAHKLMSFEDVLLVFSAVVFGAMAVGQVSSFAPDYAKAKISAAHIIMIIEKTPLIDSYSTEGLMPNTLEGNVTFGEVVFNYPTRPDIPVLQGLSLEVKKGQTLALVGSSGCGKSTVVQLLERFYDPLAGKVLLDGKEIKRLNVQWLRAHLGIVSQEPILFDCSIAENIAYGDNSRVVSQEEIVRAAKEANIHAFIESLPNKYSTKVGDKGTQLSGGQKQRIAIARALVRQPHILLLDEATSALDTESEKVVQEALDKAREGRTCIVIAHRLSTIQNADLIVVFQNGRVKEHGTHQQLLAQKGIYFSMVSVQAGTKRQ
Procedure, shortened: (§2)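 Compounds in DMSO were added at room temperature to mdr1-transfected and parental L5178Y cells. After 10 min, rhodamine 123 was added, followed by 20 min at 37 °C. Cellular rhodamine fluorescence was measured and expressed as fluorescence activity ratio (FAR); FAR >1 indicates MDR reversal.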

MOLT-4 = assay: Growth inhibition of human Molt4/C8 cells; assay type: functional, cell-based
HL-60 [2] = assay: Cytotoxicity against human HL60 cells after 48 hrs; assay type: functional; conditions: HL-60, 48 h
Procedure, shortened: (§3)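 Human HSC-2, HSC-3, HSC-4 squamous carcinoma and HL-60 promyelocytic leukaemia cells incubated with compound for 48 h. CC50, the concentration killing 50% of cells, read from a dose–response curve.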

HSC-2 [3] = assay: Cytotoxicity against human HSC2 cells after 48 hrs; assay type: functional; conditions: HSC-2, 48 h; procedure, shortened: as §3
HL-60 [4] = assay: Selectivity index, ratio of CC50 for human normal cells to CC50 for human HL60 cells; assay type: functional
HSC-4 [5] = assay: Cytotoxicity against human HSC4 cells after 48 hrs; assay type: functional; conditions: HSC-4, 48 h; procedure, shortened: as §3
HSC-4 [6] = assay: Selectivity index, ratio of CC50 for human normal cells to CC50 for human HSC4 cells; assay type: functional
L1210 = assay: Growth inhibition of mouse L1210 cells; assay type: functional, cell-based
[7] = Cytotoxicity against human HGF cells after 48 hrs; assay type: cell-based
Procedure, shortened: (§4)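 Cells were exposed to a dose range for 48 h, following a literature method. CC50 was read from the dose–response curve.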

HSC-3 [8] = assay: Cytotoxicity against human HSC3 cells after 48 hrs; assay type: functional; conditions: HSC-3, 48 h; procedure, shortened: as §3
[9] = Cytotoxicity against human HPLF cells after 48 hrs; assay type: cell-based; procedure, shortened: as §4
HSC-2 [10] = assay: Selectivity index, ratio of CC50 for human normal cells to CC50 for human HSC2 cells; assay type: functional
CCRF-CEM = assay: Growth inhibition of human CEM cells; assay type: functional, cell-based
[11] = biological target: T1, ATP-dependent translocase ABCB1; assay: Inhibition of human MDR1-mediated multidrug resistant in mouse L5178Y cells at 4 uM treated 10 mins before rhodamine 123 challenge measured after 20 mins relative to control; assay type: cell-based; procedure, shortened: as §2
HSC-3 [12] = assay: Selectivity index, ratio of CC50 for human normal cells to CC50 for human HSC3 cells; assay type: functional
HSC-4 [13] = assay: Ratio of melphalan CC50 to compound CC50 for human HSC4 cells; assay type: functional
HCC 2998 = assay: Cytotoxicity against human HCC2998 cells; assay type: functional, cell-based; procedure, shortened: as §1
HT-29 = assay: Cytotoxicity against human HT-29 cells; assay type: functional, cell-based; procedure, shortened: as §1
RPMI-8226 = assay: Cytotoxicity against human RPMI8226 cells; assay type: functional, cell-based; procedure, shortened: as §1
COLO 205 = assay: Cytotoxicity against human COLO205 cells; assay type: functional, cell-based; procedure, shortened: as §1
KM12 = assay: Cytotoxicity against human KM12 cells; assay type: functional, cell-based; procedure, shortened: as §1
HCT-116 = assay: Cytotoxicity against human HCT116 cells; assay type: functional, cell-based; procedure, shortened: as §1
HSC-3 [14] = assay: Ratio of melphalan CC50 to compound CC50 for human HSC3 cells; assay type: functional
HCT-15 = assay: Cytotoxicity against human HCT15 cells; assay type: functional, cell-based; procedure, shortened: as §1
HSC-2 [15] = assay: Ratio of melphalan CC50 to compound CC50 for human HSC2 cells; assay type: functional
K562 = assay: Cytotoxicity against human K562 cells; assay type: functional, cell-based; procedure, shortened: as §1

| Compound | IC50 (HL-60(TB)) [µM] | IC50 (SW-620) [µM] | Ratio [1] | growth inhibition (GI) (MOLT-4) | CC50 (HL-60 [2]) [µM] | CC50 (HSC-2 [3]) [µM] | Ratio (HL-60 [4]) | CC50 (HSC-4 [5]) [µM] | Ratio (HSC-4 [6]) | growth inhibition (GI) (L1210) | CC50 at 48 h [7] [µM] | CC50 (HSC-3 [8]) [µM] | CC50 at 48 h [9] [µM] | Ratio (HSC-2 [10]) | growth inhibition (GI) (CCRF-CEM) | Ratio [11] | Ratio (HSC-3 [12]) | IC50 (HT-29) [µM] | IC50 (RPMI-8226) [µM] | IC50 (COLO 205) [µM] | further results |
| --- | --- | --- | --- | --- | --- | --- | --- | --- | --- | --- | --- | --- | --- | --- | --- | --- | --- | --- | --- | --- | --- |
| O=c1[nH]cc(F)c(=O)[nH]1 [FLUOROURACIL] | > 2510 | 380 | – | – | – | – | – | – | – | – | – | – | – | – | – | – | – | – | – | – | – |
| O=C1/C(=C/c2ccccc2)CN(C(=O)CCCC(=O)N2C/C(=C\c3ccccc3)C(=O)/C(=C/c3ccccc3)C2)C/C1=C\c1ccccc1 | – | – | 73.4 | Active | 0.39 | 0.071 | 6.33 | 0.19 | 13 | Active | 2.9 | 0.17 | 3.9 | 34.8 | Active | 50.2 | 14.5 | – | – | – | – |
| O=C1/C(=C/c2ccccc2)CN(C(=O)CCCCCCC(=O)N2C/C(=C\c3ccccc3)C(=O)/C(=C/c3ccccc3)C2)C/C1=C\c1ccccc1 | – | – | 55.7 | Active | 1.3 | 0.17 | 8 | 0.62 | 16.8 | Active | 13 | 0.21 | 17 | 61.2 | Active | 49.2 | 49.5 | – | – | – | – |
| O=C1/C(=C/c2ccccc2)CN(C(=O)c2ccccc2C(=O)N2C/C(=C\c3ccccc3)C(=O)/C(=C/c3ccccc3)C2)C/C1=C\c1ccccc1 | 0.21 | 0.3 | 51.5 | Active | 0.11 | 0.026 | 44.7 | 0.082 | 60 | Active | 5.7 | 0.076 | 8.5 | 189 | Active | 46.5 | 64.7 | 0.17 | 0.06 | 0.21 | Ratio (HSC-4 [13]): 390; IC50 (HCC 2998): 0.2 µM; IC50 (KM12): 0.21 µM; IC50 (HCT-116): 0.03 µM; Ratio (HSC-3 [14]): 329; IC50 (HCT-15): 0.35 µM; Ratio (HSC-2 [15]): 335; IC50 (K562): 0.21 µM |
| O=C1/C(=C/c2ccccc2)CN(C(=O)c2cccc(C(=O)N3C/C(=C\c4ccccc4)C(=O)/C(=C/c4ccccc4)C3)c2)C/C1=C\c1ccccc1 | 2.04 | 0.36 | 61.3 | Active | 6.6 | 3.2 | 5.5 | 8 | 4.54 | Active | 42 | 6.3 | 46 | 11.3 | Active | 38.9 | 5.76 | 0.55 | 0.73 | 2.4 | IC50 (KM12): 0.35 µM; IC50 (HCT-116): 0.2 µM; IC50 (HCT-15): 1.7 µM; IC50 (K562): 1.55 µM |
| O=C1/C(=C/c2ccccc2)CN(C(=O)C(=O)N2C/C(=C\c3ccccc3)C(=O)/C(=C/c3ccccc3)C2)C/C1=C\c1ccccc1 | 0.2 | 0.07 | 41.1 | Active | 0.11 | 0.085 | 29.6 | 0.2 | 16.3 | Active | 3.8 | 0.15 | 5.3 | 38.4 | Active | 19.3 | 21.7 | 0.17 | 0.25 | 0.36 | IC50 (HCC 2998): 0.19 µM; IC50 (KM12): 0.04 µM; IC50 (HCT-116): 0.03 µM; IC50 (HCT-15): 0.3 µM; IC50 (K562): 0.2 µM |
| O=C1/C(=C/c2ccccc2)CN(C(=O)/C=C/C(=O)N2C/C(=C\c3ccccc3)C(=O)/C(=C/c3ccccc3)C2)C/C1=C\c1ccccc1 | 0.45 | 0.22 | 52.9 | Active | 1.2 | 0.078 | 12.4 | 0.58 | 25.7 | Active | 17 | 0.62 | 22 | 191 | Active | 37.2 | 24 | 0.25 | 0.05 | 0.56 | IC50 (HCC 2998): 0.22 µM; IC50 (KM12): 0.21 µM; IC50 (HCT-116): 0.13 µM; IC50 (HCT-15): 0.83 µM; IC50 (K562): 0.32 µM |
| O=C1/C(=C/c2ccccc2)CN(C(=O)CCC(=O)N2C/C(=C\c3ccccc3)C(=O)/C(=C/c3ccccc3)C2)C/C1=C\c1ccccc1 | 0.27 | 0.26 | 60 | Active | 0.41 | 0.099 | 22.4 | 0.24 | 38.2 | Active | 10 | 0.23 | 16 | 92.6 | Active | 35 | 39.9 | 0.24 | 0.06 | 0.39 | IC50 (HCC 2998): 0.23 µM; IC50 (KM12): 0.3 µM; IC50 (HCT-116): 0.14 µM; IC50 (HCT-15): 0.38 µM; IC50 (K562): 0.22 µM |
| N[C@@H](Cc1ccc(N(CCCl)CCCl)cc1)C(=O)O [MELPHALAN] | – | – | – | – | 1.4 | 8.7 | 150 | 32 | 6.56 | – | – | 25 | – | 24.1 | – | – | 8.4 | – | – | – | – |
| O=C1/C(=C/c2ccccc2)CN(C(=O)/C=C/C=C/C(=O)N2C/C(=C\c3ccccc3)C(=O)/C(=C/c3ccccc3)C2)C/C1=C\c1ccccc1 | – | – | 44.3 | Active | 7.4 | 2.6 | 4.73 | 6.4 | 5.47 | Active | 39 | 8.5 | 47 | 13.5 | Active | 48.6 | 4.12 | – | – | – | – |
| O=C1/C(=C/c2ccccc2)CN(C(=O)C#CC(=O)N2C/C(=C\c3ccccc3)C(=O)/C(=C/c3ccccc3)C2)C/C1=C\c1ccccc1 | 0.25 | 0.2 | 45.7 | Active | 0.87 | 0.19 | 9.05 | 0.93 | 8.46 | Active | 8.5 | 0.49 | 13 | 41.4 | Active | 42 | 16.1 | 0.2 | 0.08 | 0.25 | IC50 (HCC 2998): 0.41 µM; IC50 (KM12): 0.28 µM; IC50 (HCT-116): 0.12 µM; IC50 (HCT-15): 0.39 µM; IC50 (K562): 0.3 µM |

Reference: ChEMBL document CHEMBL2010770, “Dimeric 3,5-bis(benzylidene)-4-piperidones: a novel cluster of tumour-selective cytotoxins possessing multidrug-resistant properties” (Eur J Med Chem, 2012)
